Legend:
Trypanosoma brucei = assay: Antitrypanosomal activity against blood stream form of Trypanosoma brucei 221a variant assessed as parasite growth inhibition measured after 48 hrs by resazurin dye based fluorescence analysis; assay type: functional, organism-based; conditions: for EC50: 48 h; for EC90: time 48 hrs
How it was run: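 Bloodstream-form T. b. brucei 221a (MiTat1.2a) in modified Iscove's medium at 37 °C, started at 2.5×10^4 mL^-1 with a concentration range. After 48 h, resazurin was added for a further 16 h. Fluorescence read at ex 545/em 590 nm. EC50 and EC90 taken from three independent replicates.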

[1] = Cytotoxicity against rat L6 cells assessed as cell growth inhibition incubated for 6 days by resazurin dye based assay; assay type: toxicity
How it was run: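 Rat L6 myoblasts seeded at 1×10⁴ mL⁻¹ in RPMI-1640 with a range of compound concentrations, 6 days at 37 °C; resazurin added, 6 h further, fluorescence ex 545/em 590 nm.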

[2] = Selectivity index, ratio of EC50 for cytotoxicity against rat L6 cells to EC50 for antitrypanosomal activity against bloodstream form of Trypanosoma brucei brucei 221a variant; assay type: toxicity, cell-based; conditions: read-out: Ratio EC50
How it was run: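 L6 rat myoblasts seeded at 1×10^4 mL^-1 in RPMI-1640 with a compound concentration range for 6 days at 37 °C. Resazurin added for 6 h, then fluorescence read.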

[3] = Apparent permeability across apical to basolateral side in MDCK-MDR1 cells at 10 uM measured for 60 mins by LC-MS/MS analysis; assay type: ADME, cell-based, Canis lupus familiaris; conditions: dog
How it was run: (§1)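 MDCKII-hMDR1 monolayers on inserts, compound 10 μM (1% DMSO) in duplicate, 60 min at 37 °C, bidirectional, with and without elacridar 2 μM. Amprenavir as P-gp control, Lucifer yellow for monolayer integrity; compound quantified by LC–MS/MS.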

[4] = Metabolic stability in mouse liver microsomes assessed as half life at 1 uM measured upto 60 mins in presence of NADPH by LC-MS/MS analysis; assay type: ADME, Microsome; conditions: 1 h
[5] = Efflux ratio of apparent permeability across basolateral to apical side over apical to basolateral side in MDCK-MDR1 cells at 10 uM measured for 60 mins by LC-MS/MS analysis; assay type: ADME, cell-based, Canis lupus familiaris; conditions: dog, mdck-mdr1, 1 h
How it was run: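 MDCKII cells overexpressing human MDR1 (P-glycoprotein) grown as monolayers on inserts; bidirectional transport (apical-to-basolateral and basolateral-to-apical) of 10 μM compound (1% DMSO) at 37 °C for 60 min, in duplicate, with and without P-gp inhibitor elacridar (2 μM). Monolayer integrity checked with Lucifer yellow; amprenavir as P-gp control. Compound quantified by LC–MS/MS; efflux ratio = BA Papp/AB Papp.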

[6] = Apparent permeability across basolateral to apical side in MDCK-MDR1 cells at 10 uM measured for 60 mins by LC-MS/MS analysis; assay type: ADME, cell-based, Canis lupus familiaris; conditions: dog, MDCK-MDR1; how it was run: as §1

| SMILES | EC50 (Trypanosoma brucei) [nM] | EC90 (Trypanosoma brucei) [nM] | EC50 at 6 days [1] [nM] | selectivity ratio [2] | Papp A→B at 1 h, 10 µM [3] [×10⁻⁶ cm/s] | t1/2 [4] [min] | Ratio [5] | Papp B→A at 1 h, 10 µM [6] [×10⁻⁶ cm/s] |
| --- | --- | --- | --- | --- | --- | --- | --- | --- |
| N=C(N)c1ccc2nc(CCCCCc3nc4ccc(C(=N)N)cc4s3)sc2c1 | 98 | 145 | 114000 | 1200 |  |  |  |  |
| N=C(N)c1ccc2nc(CCc3nc4ccc(C(=N)N)cc4s3)sc2c1 | 250 | 400 | > 170000 | > 680 |  |  |  |  |
| CC(C)CN(C[C@@H](O)[C@H](Cc1ccccc1)NC(=O)O[C@H]1CCOC1)S(=O)(=O)c1ccc(N)cc1 [AMPRENAVIR] |  |  |  |  | 0.5 |  |  |  |
| c1cc2nc(CCc3nc4ccc(C5=NCCCN5)cc4s3)sc2cc1C1=NCCCN1 | 2380 | 3480 | > 140000 | > 59 |  |  |  |  |
| c1cc2nc(CCCCc3nc4ccc(C5=NCCCN5)cc4s3)sc2cc1C1=NCCCN1 | 190 | 310 | > 130000 | > 680 |  |  |  |  |
| C(=C\c1nc2ccc(C3=NCCN3)cc2s1)/c1nc2ccc(C3=NCCN3)cc2s1 | 190 | 680 | 4100 | 22 |  |  |  |  |
| C[C@]12CC[C@H]3[C@@H](CCC4=CC(=O)CC[C@@]43C)[C@@H]1CC[C@@H]2O [TESTOSTERONE] |  |  |  |  |  | 6.7 |  |  |
| c1cc2nc(CCCCCCc3nc4ccc(C5=NCCCN5)cc4s3)sc2cc1C1=NCCCN1 | 28 | 56 | > 130000 | > 4600 |  |  |  |  |
| N=C(N)c1ccc2nc(/C=C/c3nc4ccc(C(=N)N)cc4s3)sc2c1 | 12 | 22 | 2480 | 210 |  |  |  |  |
| C(=C\c1nc2ccc(C3=NCCCN3)cc2s1)/c1nc2ccc(C3=NCCCN3)cc2s1 | 100 | 160 | 51800 | 520 |  |  |  |  |
| c1cc2nc(CCCc3nc4ccc(C5=NCCN5)cc4s3)sc2cc1C1=NCCN1 | 5390 | 9010 | > 150000 | > 28 |  |  |  |  |
| N=C(N)c1ccc2nc(CCCCCCCc3nc4ccc(C(=N)N)cc4s3)sc2c1 | 740 | 1390 | 13900 | 18 |  |  |  |  |
| N=C(N)c1ccc2nc(CCCc3nc4ccc(C(=N)N)cc4s3)sc2c1 | 340 | 750 | > 160000 | > 470 |  |  |  |  |
| N=C(N)c1ccc2nc(CCCCc3nc4ccc(C(=N)N)cc4s3)sc2c1 | 63 | 131 | 134000 | 2100 |  |  |  |  |
| c1cc2nc(CCCCCc3nc4ccc(C5=NCCN5)cc4s3)sc2cc1C1=NCCN1 | 1560 | 2110 | 93500 | 60 |  |  |  |  |
| c1cc2nc(CCc3nc4ccc(C5=NCCN5)cc4s3)sc2cc1C1=NCCN1 | 3640 | 7820 | 80600 | 22 |  |  |  |  |
| c1cc2nc(CCCCc3nc4ccc(C5=NCCN5)cc4s3)sc2cc1C1=NCCN1 | 1140 | 1870 | 93000 | 82 |  |  |  |  |
| N=C(N)c1ccc2nc(CCCCCCc3nc4ccc(C(=N)N)cc4s3)sc2c1 | 890 | 1520 | 42500 | 48 |  |  |  |  |
| O=C(O)Cc1ccccc1Nc1c(Cl)cccc1Cl [DICLOFENAC] |  |  |  |  | 47.3 |  | 0.7 | 31.2 |
| c1cc2nc(C3CCC(c4nc5ccc(C6=NCCCN6)cc5s4)CC3)sc2cc1C1=NCCCN1 (stereo not drawn) | 21 | 31 | > 130000 | > 6200 |  |  |  |  |
| Cn1c(=O)c2c(ncn2C)n(C)c1=O [CAFFEINE] |  |  |  |  |  | > 60 |  |  |
| c1cc2nc(CCCCCCCc3nc4ccc(C5=NCCN5)cc4s3)sc2cc1C1=NCCN1 | 1490 | 2520 | 6850 | 4.6 |  |  |  |  |
| CSc1ccc(OCc2ncc([N+](=O)[O-])n2C)cc1 [FEXINIDAZOLE] | 2400 | 4510 |  |  |  |  |  |  |
| c1cc2nc(C3CCC(c4nc5ccc(C6=NCCN6)cc5s4)CC3)sc2cc1C1=NCCN1 (stereo not drawn) | 240 | 490 | 4150 | 17 |  |  |  |  |
| c1cc2nc(CCCCCCc3nc4ccc(C5=NCCN5)cc4s3)sc2cc1C1=NCCN1 | 820 | 1880 | 10900 | 13 |  |  |  |  |
